Reference: ChEMBL document CHEMBL1795341, “Efficient synthesis, structural characterization and anti-microbial activity of chiral aryl boronate esters of 1,2-O-isopropylidene-α-D-xylofuranose” (2011)
Values after ≈ are worked out from the molar mass of the structure shown.

Experiments:
Format in all cases: functional
[1] = tested on: Bacillus subtilis; test: Antibacterial activity against Bacillus subtilis MTCC 441 by broth microdilution method
[2] = tested on: Staphylococcus aureus; test: Antibacterial activity against Staphylococcus aureus MTCC 96 by broth microdilution method
[3] = tested on: Staphylococcus epidermidis; test: Antibacterial activity against Staphylococcus epidermidis MTCC 2639 by broth microdilution method
[4] = tested on: Escherichia coli; test: Antibacterial activity against Escherichia coli MTCC 443 by broth microdilution method
[5] = tested on: Pseudomonas aeruginosa; test: Antibacterial activity against Pseudomonas aeruginosa MTCC 741 by broth microdilution method
[6] = tested on: Klebsiella pneumoniae; test: Antibacterial activity against Klebsiella pneumoniae MTCC 618 by broth microdilution method
[7] = tested on: Candida albicans; test: Antifungal activity against Candida albicans MTCC 227 at 100 ug after 48 hrs by agar well diffusion method; conditions: MTCC 227, 48 h, read-out: DIZ
Method in brief: (§1)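 Agar well diffusion on potato dextrose agar; 0.5 ml week-old culture spread over solidified plates, 6 mm wells bored. Compounds dissolved in DMSO at different concentrations and added to wells, with controls. Incubated 27 °C for 48 h; inhibition zone diameter measured in mm; three to four replicates per treatment.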

[8] = tested on: Candida albicans; test: Antifungal activity against Candida albicans MTCC 227 at 150 ug after 48 hrs by agar well diffusion method; conditions: MTCC 227, 48 h, read-out: DIZ; method in brief: as §1
[9] = tested on: Diutina rugosa; test: Antifungal activity against Candida rugosa NCIM 3462 at 100 ug after 48 hrs by agar well diffusion method; conditions: NCIM 3462, 48 h, read-out: DIZ; method in brief: as §1
[10] = tested on: Diutina rugosa; test: Antifungal activity against Candida rugosa NCIM 3462 at 150 ug after 48 hrs by agar well diffusion method; conditions: NCIM 3462, 48 h, read-out: DIZ; method in brief: as §1
[11] = tested on: Saccharomyces cerevisiae; test: Antifungal activity against Saccharomyces cerevisiae MTCC 36 at 100 ug after 48 hrs by agar well diffusion method; conditions: MTCC 36, 48 h, read-out: DIZ; method in brief: as §1
[12] = tested on: Saccharomyces cerevisiae; test: Antifungal activity against Saccharomyces cerevisiae MTCC 36 at 150 ug after 48 hrs by agar well diffusion method; conditions: MTCC 36, 48 h, read-out: DIZ; method in brief: as §1
[13] = tested on: Aspergillus niger; test: Antifungal activity against Aspergillus niger MTCC 282 at 100 ug after 48 hrs by agar well diffusion method; conditions: MTCC 282, 48 h, read-out: DIZ; method in brief: as §1
[14] = tested on: Aspergillus niger; test: Antifungal activity against Aspergillus niger MTCC 282 at 150 ug after 48 hrs by agar well diffusion method; conditions: MTCC 282, 48 h, read-out: DIZ; method in brief: as §1

Row | SMILES | MIC [1] [µg/mL] | MIC [2] [µg/mL] | MIC [3] [µg/mL] | MIC [4] [µg/mL] | MIC [5] [µg/mL] | MIC [6] [µg/mL] | zone of inhibition at 100 µg/disc [7] [mm] | zone of inhibition at 150 µg/disc [8] [mm] | zone of inhibition at 100 µg/disc [9] [mm] | zone of inhibition at 150 µg/disc [10] [mm] | zone of inhibition at 100 µg/disc [11] [mm] | zone of inhibition at 150 µg/disc [12] [mm] | zone of inhibition at 100 µg/disc [13] [mm] | zone of inhibition at 150 µg/disc [14] [mm]
1 | CC1(C)O[C@H]2O[C@@H]3COB(c4ccsc4)O[C@@H]3[C@H]2O1 | 75 (≈ 266 µM) | 37.5 (≈ 133 µM) | 18.8 (≈ 66.5 µM) | 4.68 (≈ 16.6 µM) | 18.8 (≈ 66.5 µM) | 75 (≈ 266 µM) | 0 | 7 | 14 | 20 | 10 | 14 | 12 | 16
2 | CC1(C)O[C@H]2O[C@@H]3COB(c4ccccc4)O[C@@H]3[C@H]2O1 | 37.5 (≈ 136 µM) | 75 (≈ 272 µM) | 18.8 (≈ 67.9 µM) | 18.8 (≈ 67.9 µM) | 37.5 (≈ 136 µM) | 75 (≈ 272 µM) | 0 | 6 | 0 | 0 | 0 | 0 | 8 | 12
3 | CC1(C)O[C@H]2O[C@@H]3COB(c4ccc(F)cc4)O[C@@H]3[C@H]2O1 | 75 (≈ 255 µM) | 18.8 (≈ 63.8 µM) | 75 (≈ 255 µM) | 37.5 (≈ 128 µM) | 75 (≈ 255 µM) | 37.5 (≈ 128 µM) | 6 | 8 | 11 | 14 | 7 | 10 | 0 | 6
4 | C=Cc1ccc(B2OC[C@H]3O[C@@H]4OC(C)(C)O[C@@H]4[C@H]3O2)cc1 | 75 (≈ 248 µM) | 75 (≈ 248 µM) | 75 (≈ 248 µM) | 150 (≈ 496 µM) | 37.5 (≈ 124 µM) | 150 (≈ 496 µM) | 6 | 9 | 0 | 0 | 6 | 8 | 9 | 14
5 | COc1ccc(B2OC[C@H]3O[C@@H]4OC(C)(C)O[C@@H]4[C@H]3O2)cc1 | 150 (≈ 490 µM) | 150 (≈ 490 µM) | 150 (≈ 490 µM) | 150 (≈ 490 µM) | 150 (≈ 490 µM) | 75 (≈ 245 µM) | 0 | 0 | 7 | 10 | 0 | 0 | 0 | 0
6 | Cc1ccc(B2OC[C@H]3O[C@@H]4OC(C)(C)O[C@@H]4[C@H]3O2)cc1 | 150 (≈ 517 µM) | 150 (≈ 517 µM) | 150 (≈ 517 µM) | 150 (≈ 517 µM) | 150 (≈ 517 µM) | 150 (≈ 517 µM) | 0 | 0 | 0 | 6 | 0 | 0 | 0 | 0
7 | CC1(C)O[C@H]2O[C@@H]3COB(c4ccc(C=O)cc4)O[C@@H]3[C@H]2O1 | 18.8 (≈ 61.7 µM) | 9.38 (≈ 30.8 µM) | 18.8 (≈ 61.7 µM) | 4.68 (≈ 15.4 µM) | 37.5 (≈ 123 µM) | 4.68 (≈ 15.4 µM) | 12 | 14 | 13 | 17 | 14 | 19 | 6 | 8
8 | CC1(C)O[C@H]2O[C@@H]3COB(c4cccc([N+](=O)[O-])c4)O[C@@H]3[C@H]2O1 | 2.34 (≈ 7.29 µM) | 4.68 (≈ 14.6 µM) | 9.38 (≈ 29.2 µM) | 9.38 (≈ 29.2 µM) | 18.8 (≈ 58.4 µM) | 4.68 (≈ 14.6 µM) | 13 | 18 | 16 | 20 | 11 | 16 | 14 | 18
9 | CC1(C)O[C@H]2O[C@@H]3COB(c4cccs4)O[C@@H]3[C@H]2O1 | 75 (≈ 266 µM) | 150 (≈ 532 µM) | 37.5 (≈ 133 µM) | 150 (≈ 532 µM) | 75 (≈ 266 µM) | 150 (≈ 532 µM) | 0 | 6 | 9 | 13 | 12 | 17 | 9 | 11
10 | CC1(C)O[C@H]2O[C@@H]3COB(c4ccc5ccccc5c4)O[C@@H]3[C@H]2O1 | 150 (≈ 460 µM) | 150 (≈ 460 µM) | 75 (≈ 230 µM) | 150 (≈ 460 µM) | 150 (≈ 460 µM) | 150 (≈ 460 µM) | 6 | 9 | 13 | 16 | 7 | 11 | 0 | 4
11 | C[C@@H]1[C@H](O)[C@@H](C)/C=C/C=C/C=C/C=C/C=C/C=C/C=C/[C@H](O[C@@H]2O[C@H](C)[C@@H](O)[C@H](N)[C@@H]2O)C[C@@H]2O[C@](O)(C[C@@H](O)C[C@@H](O)[C@H](O)CC[C@@H](O)C[C@@H](O)CC(=O)O[C@H]1C)C[C@H](O)[C@H]2C(=O)O [AMPHOTERICIN B] |  |  |  |  |  |  | 23.5 |  | 21 |  | 22 |  | 25 | 
12 | CC1(C)S[C@@H]2[C@H](NC(=O)Cc3ccccc3)C(=O)N2[C@H]1C(=O)O [PENICILLIN G] | 1.56 (≈ 4.67 µM) | 1.56 (≈ 4.67 µM) | 3.12 (≈ 9.35 µM) | 12.5 (≈ 37.4 µM) | 12.5 (≈ 37.4 µM) | 6.25 (≈ 18.7 µM) |  |  |  |  |  |  |  | 
13 | CN[C@@H]1[C@H](O[C@H]2[C@H](O[C@H]3[C@H](O)[C@@H](O)[C@H](N=C(N)N)[C@@H](O)[C@@H]3N=C(N)N)O[C@@H](C)[C@]2(O)C=O)O[C@@H](CO)[C@H](O)[C@H]1O [STREPTOMYCIN] | 6.25 (≈ 10.7 µM) | 6.25 (≈ 10.7 µM) | 3.12 (≈ 5.37 µM) | 6.25 (≈ 10.7 µM) | 1.56 (≈ 2.69 µM) | 3.12 (≈ 5.37 µM) |  |  |  |  |  |  |  | 
